Bioassay records (PubChem)
MC4R antag cAMP – antagonists of human melanocortin 4 receptor (MC4R). 360,000 tested, 0.48% active. P32245. inhibition, % at 6.5 µM. MC4R-expressing cells, MTII-stimulated cAMP, LANCE TR-FRET;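 active means inhibition above its plate's cutoff, the mean of tested wells on that plate plus 3 SD, cut at about 29% in these data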;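 further: 0% = Melanotan II alone and 100% = Melanotan II plus saturating MCL0020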
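Assay system: U2OS cells stably expressing human melanocortin 4 receptor (MC4R) / Dosing: 6.5 µM / Timing: compound 30 min, challenge 1 h, detection 1 h / Measured by: Eu-cAMP/anti-cAMP TR-FRET, emission 671 nm / Replicates: singlicate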
SMARCA2 activ – SMARCA2 function activation, primary screen | 370,000 tested, 1% active | MG213 cells, MMTV-luciferase reporter, dexamethasone, overnight | activation, % at 9.1 µM; in the data active means activation above about 7.8%;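 further: 0% = vehicle wells and 100% = reference activator wells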
MPTP inh – inhibitors of mitochondrial permeability transition pore | AID 602449 | 360,000 tested, 1.4% active | isolated mouse mitochondria, Ca2+ swelling absorbance, 30 min | inhibition, % at 10 µM;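 active means inhibition of 50% or more, scaled per plate between neutral and stimulator controls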;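 further: 0% = DMSO wells given calcium and 100% = 1 mM EGTA wells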
ATG4B inh – ATG4B (human) cysteine protease inhibition. Q9Y4P1. ATG4B cleavage of LC3-PLA2, NBD-HPC fluorescence, 1 h. inhibition, % at 8.33 µM. 340,000 tested, 0.51% active. AID 504462; in the data active means inhibition above about 40%
Target sequence (Q9Y4P1 whole entry, looked up): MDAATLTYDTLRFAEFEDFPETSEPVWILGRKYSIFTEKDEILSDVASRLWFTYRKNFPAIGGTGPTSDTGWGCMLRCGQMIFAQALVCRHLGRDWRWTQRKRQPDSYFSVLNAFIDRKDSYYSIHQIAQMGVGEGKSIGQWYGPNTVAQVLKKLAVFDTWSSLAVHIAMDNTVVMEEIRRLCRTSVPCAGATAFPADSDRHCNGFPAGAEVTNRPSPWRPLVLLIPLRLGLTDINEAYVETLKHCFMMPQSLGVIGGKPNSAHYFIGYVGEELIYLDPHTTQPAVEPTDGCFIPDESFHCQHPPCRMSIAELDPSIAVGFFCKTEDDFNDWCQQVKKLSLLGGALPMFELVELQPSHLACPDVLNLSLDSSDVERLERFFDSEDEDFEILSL
MC4R barr agon – activates human MC4R beta-arrestin recruitment. P32245. activation, % at 8.9 µM. U2OS MC4R beta-arrestin complementation, luminescence; percent of melanotan II response, DMSO zero. AID 540308. 360,000 tested, 0.98% active;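 active means activation above a per-plate cutoff, the mean activation of sample wells on that plate plus 3 SD, cut at about 8% in these data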
MPTP counter – Rhodamine 123 counter-screen of mitochondrial pore hits; inhibition, % at 10 µM; isolated mitochondria, membrane potential, Rhodamine 123 fluorescence; AID 624504; 5,000 tested, 78% active; shares compounds with MPTP inh; in the data active means inhibition above about 22%;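 further: 0% = DMSO vehicle and 100% = positive control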
MPTP abs DR – MPTP inhibition, dose response swelling confirmation; shares compounds with MPTP inh; isolated mitochondria swelling, absorbance; IC50, µM; 780 tested, 58% active; in the data active means IC50 below about 20 µM
MPTP counter DR – counter-screen for mitochondrial permeability transition pore inhibitors, dose response | shares compounds with MPTP inh | isolated mitochondria counterscreen, fluorescence read-out | IC50, µM | 780 tested, 49% active; in the data active means IC50 below about 80 µM
The depositor's hits bear a star; i = inactive; . = not tested or not shown; ! = not confirmed by another sample. Only some compounds are listed: those with a hit (about 4.1% of all), similar ones and a draw of the others.

SMILES | MC4R antag cAMP | SMARCA2 activ | MPTP inh | ATG4B inh | MC4R barr agon | MPTP counter | others
COc1ccc(OC)c(NC(=O)Cc2csc(NC(=O)Nc3ccccc3OC)n2)c1 | -2 | -1 | 0 | -23 | 0 | .
Nn1c(SCC(=O)N2c3ccccc3Sc3ccc(Cl)cc32)nnc1-c1n[nH]c2c1CCC2 | . | -3 | . | . | . | .
CCc1cc2cc(C)c(C)cc2nc1SCC(=O)Nc1cc(C)on1 | 11 | 1 | -1 | -1 | 1 | .
O=C(NC1CCN(Cc2ccccc2)CC1)c1ccccc1Cl | 7 | -2 | 0 | -3 | -1 | .
Cc1ccc(NC(=S)NC(NC(=O)c2ccccc2)C(Cl)(Cl)Cl)c(C)c1 (centres undefined) | 8 | -6 | 73* | 22 | -2 | 81*
Cc1oc(S(=O)(=O)N2CCCCC2)cc1NC(=O)Nc1ccccc1 | 10 | -6 | 51* | -13 | 0 | 54*
CCCCCCCCN1C(=O)[C@@H](CC(=O)NCc2cccc(C(F)(F)F)c2)C[C@@]2(C(=O)OC)C1=C[C@H](C(C)C)O[C@@H]2C1CC1 | . | 1 | . | . | . | .
COc1ccc(-[n+]2c(C)cc(/C=C3\Sc4ccccc4N3C)cc2C)cc1 | -32 | -7 | 95* | . | -2 | 97*
CCOC(=O)c1ccc(NC(=O)OC[C@@H]2CSCCS(=O)(=O)N2)cc1 | . | -7 | . | . | . | .
O=[N+]([O-])c1cc(-c2ccccc2)cc([N+](=O)[O-])c1O | 3 | -4 | 78* | 5 | -2 | 89*
Fc1ccc(NC(=S)Nc2cc(Cl)ccc2Cl)cc1 | 4 | -4 | 58* | -4 | -2 | 78*
CC(/C=N/NC(=O)CSc1nc(C)cc(C)n1)=C\c1ccccc1 | -3 | 4 | 50* | -20 | -2 | 53*
CCOC(=O)C1=CCN(S(=O)(=O)c2ccc(Br)cc2)C1c1ccc(Br)cc1 (centres undefined) | . | -5 | . | . | . | .
COc1ccc(C(=O)COC(=O)c2ccccc2NS(=O)(=O)c2ccc(O)c([N+](=O)[O-])c2)cc1 | 11 | -2 | 71* | 23 | 0 | 51*
Cc1nc2ccc(NC(=O)c3cc(S(=O)(=O)N(C)c4ccccc4)ccc3Cl)cc2s1 | 13 | -5 | 107* | 13 | 2 | 84*
C[C@H](O)[C@@H]1CN2CCc3c([nH]c4ccccc34)[C@@H]2C[C@@H]1N(C)C(=O)Nc1ccc(Br)cc1 | . | -1 | 83* | . | . | 104*
Cc1cc2oc(C(=O)Nc3ccc(S(=O)(=O)N4CCCC(C)C4)cc3)cc(=O)c2cc1Cl (centres undefined) | 16 | 2 | 73* | 17 | 0 | 7 | MPTP abs DR=>100;MPTP counter DR=<2.5*
COc1ccc(NC(=O)C2CCN(S(=O)(=O)c3ccc(N4CCCC4=O)cc3)CC2)cc1OC | 22 | 1 | 1 | 12 | -1 | .
O=c1c2ccccc2[nH]c(=S)n1Cc1ccc2c(c1)OCO2 | 12 | 3 | 0 | 3 | 6 | .
C[C@@H]1CN(c2ccc(N3CCNC[C@@H]3C)cc2C#N)CCN1Cc1ccccc1 | . | 3 | . | . | . | .
O=c1cc(C(F)(F)F)[nH]c2ccc(OC(F)(F)F)cc12 | 5 | -6 | 64* | -3 | 1 | 85*
CCOP(=O)(OCC)C(NC(=O)Nc1ccc(Cl)cc1)c1ccccc1 (centres undefined) | 7 | -2 | 2 | 25 | -2 | .
CCCCNc1c(-c2ccc(OC)c(SC3CCCCC3)c2)nc2ccc(C)cn12 | 14 | -2 | 76*! | 22 | 0 | 98*
Cc1ccc(S(=O)(=O)N(C)C)cc1NC(=S)NC12CC3CC(CC(C3)C1)C2 | 9 | 4 | 65* | -11 | 2 | 84*
C(#CC1=CCCCC1)CNCc1ccccc1 | . | -2 | . | . | . | .
SMILES | MC4R antag cAMP | SMARCA2 activ | MPTP inh | ATG4B inh | MC4R barr agon | MPTP counter | others
CCN(CC)S(=O)(=O)c1ccc2oc(SCC3CN=C(c4ccc(OC)cc4)S3)nc2c1 (centres undefined) | 6 | -5 | 56* | -21 | -1 | 10 | MPTP abs DR=17*;MPTP counter DR=12*
CC(C)(C)NS(=O)(=O)c1cc(C(=O)Nc2sccc2C#N)ccc1Cl | 20 | -4 | 75* | -6 | -3 | 57*
C[C@H](O)[C@@H]1CN2CCc3ccc(-c4ccc5c(c4)OCO5)cc3[C@@H]2C[C@@H]1N(C)C(=O)c1cccc(Cl)c1 | . | -2 | . | . | . | .
Cn1ncc(Cl)c1C(=O)NC(=S)Nc1sc2c(c1C#N)CCCCC2 | 4 | -2 | 90* | -11 | -1 | 19 | MPTP abs DR=i;MPTP counter DR=<2.5*
COC(=O)c1cc(S(=O)(=O)N2CCN(c3cccc(C(F)(F)F)c3)CC2)cn1C | . | 0 | . | . | . | .
CN(CCCOC(=O)CC1C=CCC1)C1CN(Cc2cn(Cc3ccccc3Cl)nn2)S(=O)(=O)C1 (centres undefined) | . | -1 | . | . | . | .
CSc1cccc(NC(=O)/C=C/c2ccccc2)c1 | 1 | 1 | 52* | 4 | 3 | 53*
COC(=O)[C@]12C[C@H](CC(=O)N3CCSCC3)C(=O)N(CCC3=CCCCC3)C1=C[C@H](C1CCCC1)O[C@@H]2C | . | -1 | . | . | . | .
COC(=O)CN1CCN(C(=O)c2csc(-c3ccccc3)n2)CC1 | . | 4 | . | . | . | .
Cc1ccc(S(=O)(=O)NCC(=O)OCc2cc(=O)oc3cc(C)ccc23)cc1 | 23 | -2 | -1 | -4 | 2 | .
Cc1[nH]n(-c2ncc(-c3ccccc3)s2)c(=O)c1C(c1ccc(Cl)cc1)C(C#N)C#N (centres undefined) | 1 | -3 | 103* | 30 | -2 | 25*
COC(=O)C1=C(C)N(Cc2ccccc2C(F)(F)F)C(=NCc2ccccc2C(F)(F)F)NC1c1cccc(C(F)(F)F)c1 (centres undefined) | . | -1 | . | . | . | .
Nc1nc2c(ncn2[C@@H]2O[C@H](C(=O)NCC3CCCCC3)[C@@H](O)[C@H]2O)c(=O)[nH]1 | . | -6 | . | . | . | .
CCN(CC)CCCN=Cc1c(O)n(Cc2ccccc2)c(=O)c2ccccc12 | 8 | 1 | 79* | -2 | 0 | -18 | MPTP abs DR=12*;MPTP counter DR=>80
N#Cc1cccc(NC(=S)Nc2ccccc2)c1 | 6 | -1 | 82* | 6 | 1 | 90*
CC1=NN(c2ccc(C)cc2)C(=O)/C1=C/c1ccc(-c2cc([N+](=O)[O-])ccc2O)o1 | 8 | 0 | 102* | 10 | -2 | 46*
O=C(CSCc1ccccc1)Nc1ccc(F)c(F)c1 | 3 | 3 | 71* | 29 | -1 | 63*
CC(NCC(O)COc1ccc(Br)cc1)c1ccccc1 (centres undefined) | 6 | -3 | 81* | -3 | 1 | -8 | MPTP abs DR=5.5*;MPTP counter DR=>80
Cc1csc2c(N3CCN(C(=O)Nc4ccc(OC(F)(F)F)cc4)CC3)ncnc12 | 10 | -5 | 89* | -28 | 6 | 72*
CCOC(=O)Cn1cc(CN2CCS(=O)(=O)N(Cc3ccccc3)C(C(=O)OC)C2)nn1 (centres undefined) | . | -2 | . | . | . | .
Cc1ccc(S(=O)(=O)N(C)C)cc1NC(=S)NC(=O)C12CC3CC(CC(C3)C1)C2 | 8 | 3 | 60* | -5 | 1 | 35*
